Laboratory results: ChEMBL document CHEMBL1833961, “Homology modeling in tandem with 3D-QSAR analyses: a computational approach to depict the agonist binding site of the human CB2 receptor” (Eur J Med Chem, 2011)

Experiments:
Format in all cases: cell-based
Cannabinoid receptor 2 [1] = target: T1, Cannabinoid receptor 2 (Homo sapiens, UniProt P34972); test: Displacement of [3H]-WIN 55,212-2 from human CB2 receptor expressed in human HEK293 cells after 90 mins by radioligand assay
Cannabinoid receptor 2 [2] = target: T1, Cannabinoid receptor 2; test: Displacement of [3H]-WIN 55,212-2 from human CB2 receptor expressed in human HEK293 cells at 10 uM after 90 mins by radioligand assay
Cannabinoid receptor 1 [3] = target: T2, Cannabinoid receptor 1 (Homo sapiens, UniProt P21554); test: Displacement of [3H]-CP-55,940 from human CB1 receptor expressed in human HEK293 cells at 10 uM after 90 mins by radioligand assay
T2 sequence (P21554 whole entry): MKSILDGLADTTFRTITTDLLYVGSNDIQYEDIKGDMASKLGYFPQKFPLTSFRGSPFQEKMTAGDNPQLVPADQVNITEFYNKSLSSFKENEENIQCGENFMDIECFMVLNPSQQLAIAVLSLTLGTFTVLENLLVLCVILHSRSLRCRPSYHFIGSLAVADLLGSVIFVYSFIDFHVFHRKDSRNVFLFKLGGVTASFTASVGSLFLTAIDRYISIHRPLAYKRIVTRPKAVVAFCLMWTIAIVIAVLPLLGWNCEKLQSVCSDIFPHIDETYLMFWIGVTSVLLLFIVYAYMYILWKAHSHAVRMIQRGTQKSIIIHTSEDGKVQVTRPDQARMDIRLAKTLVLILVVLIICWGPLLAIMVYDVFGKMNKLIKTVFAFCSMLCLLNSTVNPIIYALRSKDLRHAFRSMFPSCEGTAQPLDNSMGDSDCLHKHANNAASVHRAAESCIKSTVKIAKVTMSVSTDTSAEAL
How it was run: (§1)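 Percent displacement of [3H]-CP 55,940 (0.5 nM) from human recombinant CB1 in HEK-293 cell membranes (Bmax 2.5 pmol/mg protein), with a single inhibitor concentration of 1 or 10 µM. Incubation was 90 min at 30 °C, and nonspecific binding was defined with 10 uM WIN 55212-2.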

Cannabinoid receptor 1 [4] = target: T2, Cannabinoid receptor 1; test: Displacement of [3H]-CP-55,940 from human CB1 receptor expressed in human HEK293 cells after 90 mins by radioligand assay
How it was run: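 Membranes from HEK-293 cells transfected with human recombinant CB1 (Bmax 2.5 pmol/mg protein) were incubated with 0.14 nM [3H]-CP-55,940 (Kd 0.18 nM) and increasing compound concentrations for 90 min at 30 °C. Nonspecific binding was defined with 10 uM WIN 55212-2. Ki was calculated from IC50 by Cheng–Prusoff.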

Cannabinoid receptor 1 [5] = target: T2, Cannabinoid receptor 1; test: Displacement of [3H]-CP-55,940 from human CB1 receptor expressed in human HEK293 cells at 1 uM after 90 mins by radioligand assay; how it was run: as §1
Cannabinoid receptor 2 [6] = target: T1, Cannabinoid receptor 2; test: Displacement of [3H]-WIN 55,212-2 from human CB2 receptor expressed in human HEK293 cells at 1 uM after 90 mins by radioligand assay

T1 sequence (P34972 whole entry): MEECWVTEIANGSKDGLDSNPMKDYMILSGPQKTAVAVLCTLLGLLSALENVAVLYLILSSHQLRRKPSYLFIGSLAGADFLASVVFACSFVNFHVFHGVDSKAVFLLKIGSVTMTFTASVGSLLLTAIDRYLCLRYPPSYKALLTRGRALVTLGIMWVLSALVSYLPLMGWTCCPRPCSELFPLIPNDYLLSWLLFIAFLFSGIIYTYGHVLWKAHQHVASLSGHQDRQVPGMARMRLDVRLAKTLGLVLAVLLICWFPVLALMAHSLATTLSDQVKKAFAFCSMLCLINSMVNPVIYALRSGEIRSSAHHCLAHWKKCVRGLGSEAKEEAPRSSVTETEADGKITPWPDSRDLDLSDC

Row | Compound | Ki (Cannabinoid receptor 2 [1]; read-out: pKi (converted)) [nM] | Activity (Cannabinoid receptor 2 [2]) [%] | IC50 (Cannabinoid receptor 2 [1]) [nM] | Ki (Cannabinoid receptor 2 [1]; read-out: Ki) [nM] | Activity (Cannabinoid receptor 1 [3]) [%] | IC50 (Cannabinoid receptor 1 [4]) [nM] | Ki (Cannabinoid receptor 1 [4]) [nM] | Activity (Cannabinoid receptor 1 [5]) [%] | Activity (Cannabinoid receptor 2 [6]) [%]
1 | CC1(C)C(C(=O)c2cn(CC3CCOCC3)c3c(CC4CCOCC4)c4c(cc23)OCO4)C1(C)C | 1.02 |  |  |  |  |  |  |  | 
2 | CCOC(=O)/C(=C/c1cn(CCN2CCOCC2)c2ccccc12)C(=O)c1ccccc1 |  | 66 | 6220 | 1580 | 43.2 | > 10000 | > 10000 |  | 
3 | CCOC(=O)/C(=C/c1cn(CCN2CCCCC2)c2ccccc12)C(=O)c1ccccc1 |  | 70.8 | 5480 | 1390 | 25.1 | > 10000 | > 10000 |  | 
4 | N#C/C(=C\c1cn(CCN2CCOCC2)c2ccccc12)S(=O)(=O)c1ccccc1 |  |  | 40.1 | 10.2 |  | 155 | 62 | 85 | 95.9
5 | N#C/C(=C\c1cn(CCN2CCCCC2)c2ccccc12)S(=O)(=O)c1ccccc1 |  | 101 |  | 7.5 | 83 |  |  |  | 
